Test results from ChEMBL document CHEMBL2331336, “Discovery and structure-activity relationship of 1,3-cyclohexyl amide derivatives as novel mGluR5 negative allosteric modulators” (Bioorg Med Chem Lett, 2013).
Converted amounts (≈) assume the structure as drawn. The source made the active and inactive calls. The rule behind the calls is not given here.

Tests used:
[1] = biological target: T1, Metabotropic glutamate receptor 5 (Homo sapiens, UniProt P41594); assay: Antagonist activity at human mGluR5 expressed in HEK293 cells assessed as inhibition of Ca2+ mobilization by FLIPR assay; assay type: functional, cell-based
[2] = Drug uptake in CD-1 mouse brain at 10 mg/kg, po at 1 hr; assay type: ADME, organism-based; set-up: dose 10 mg/kg, route oral; details: read-out: Drug uptake
[3] = Plasma concentration in CD-1 mouse at 10 mg/kg, sc at 1 hr; assay type: ADME, organism-based; set-up: dose 10 mg/kg, route subcutaneous
Summary of the method: (§1)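 CD-1 mice (n = 2), 10 mg/kg SC in 20% hydroxypropyl-β-cyclodextrin in water. Brain and plasma sampled at 1 h; averages reported. Quantification limits were 2 ng/g for brain and 2 ng/mL for plasma. Kupp is the ratio of unbound brain to unbound plasma concentration.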

[4] = Ratio of drug uptake in brain to plasma of CD-1 mouse at 10 mg/kg, sc at 1 hr; assay type: ADME, organism-based; set-up: dose 10 mg/kg, route subcutaneous; details: read-out: BPR; summary of the method: as §1
Plasma [5] = assay: Fraction unbound in mouse plasma; assay type: ADME, cell-free
Liver = assay: Intrinsic clearance in mouse liver microsomes; assay type: ADME, Microsome
Mus musculus = assay: Anxiolytic-like activity in mouse at 30 mg/kg, sc measured after 1 hr by marble burying test; assay type: functional, organism-based; set-up: dose 30 mg/kg
Summary of the method: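 Male CD-1 mice, n = 12 per group, given 3, 10 or 30 mg/kg sc in 20% HPβCD (5 mL/kg); buspirone 10 mg/kg sc in water as positive control. Mice were placed singly in cages for a 30 min session, and marbles buried out of 20 were counted. One-way ANOVA with Dunnett's test.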

[6] = biological target: T2, Metabotropic glutamate receptor 1 (Rattus norvegicus, UniProt P23385); assay: Antagonist activity at rat mGluR1 expressed in HEK293 cells assessed as inhibition of Ca2+ mobilization by FLIPR assay; assay type: functional, cell-based
Summary of the method: (§2)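 Rat mGluR1 stably in HEK293 cells (1.5% calf serum medium), seeded 24 h earlier, Fluo-4 loaded 1 h at 37 °C in HBSS/HEPES pH 7.4 with probenecid. Curves fitted with Hill equation.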

[7] = biological target: T2, Metabotropic glutamate receptor 1; assay: Agonist activity at rat mGluR1 expressed in HEK293 cells assessed as Ca2+ mobilization by FLIPR assay; assay type: functional, cell-based; summary of the method: as §2
[8] = Ratio of drug uptake in brain to plasma of CD-1 mouse at 10 mg/kg, po at 1 hr; assay type: ADME, organism-based; set-up: dose 10 mg/kg, route oral; details: read-out: BPR
[9] = Drug uptake in CD-1 mouse brain at 10 mg/kg, sc at 1 hr; assay type: ADME, organism-based; set-up: dose 10 mg/kg, route subcutaneous; details: read-out: Drug uptake; summary of the method: as §1
[10] = Ratio of fraction unbound in brain to plasma of CD-1 mouse brain at 10 mg/kg, sc at 1 hr; assay type: ADME, organism-based; set-up: dose 10 mg/kg, route subcutaneous; details: in vivo; summary of the method: as §1
Liver microsomes [11] = assay: Intrinsic clearance in rat liver microsomes; assay type: ADME, Microsome
[12] = Plasma concentration in CD-1 mouse at 10 mg/kg, po at 1 hr; assay type: ADME, organism-based; set-up: dose 10 mg/kg, route oral
[13] = Fraction unbound in mouse brain; assay type: ADME, tissue-based
Liver microsomes [14] = assay: Intrinsic clearance in human liver microsomes; assay type: ADME, Microsome; set-up: unit not given here
[15] = Partition co-efficient, log D at pH 7.4 of the compound by shake flask method; assay type: physicochemical; details: buffer
[16] = Plasma clearance in Sprague-Dawley rat at 1 mg/kg, iv or 2 mg/kg, po; assay type: ADME, organism-based
Summary of the method: (§3)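 Sprague-Dawley rats (n = 2) dosed in a cross-over design with a 24 h washout: 1 mg/kg IV and 2 mg/kg PO in 20% hydroxypropyl-β-cyclodextrin in water. Rat hepatic blood flow was taken as 20 mL/min.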

Rattus norvegicus [17] = assay: AUC ( 0 to infinity) in Sprague-Dawley rat at 1 mg/kg, iv; assay type: ADME, organism-based, Plasma; set-up: time infinity, dose 1 mg/kg, route intravenous; details: in vivo
Summary of the method: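 Sprague-Dawley rats (n = 2), cross-over design with 24 h washout between routes; 1 mg/kg iv in 20% hydroxypropyl-β-cyclodextrin in water; plasma AUC0-inf derived from concentration–time profile.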

[18] = Half life in Sprague-Dawley rat at 1 mg/kg, iv or 2 mg/kg, po; assay type: ADME, organism-based; details: in vivo; summary of the method: as §3
[19] = Fraction unbound in rat brain; assay type: ADME, tissue-based
[20] = Kinetic solubility of the compound in potassium phosphate buffer after 4 hrs; assay type: physicochemical; details: read-out: Kinetic_solubility
Summary of the method: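 Kinetic solubility: compound from 10 mM DMSO stock diluted into 25 mM potassium phosphate buffer and shaken 4 h. Supernatant analyzed by UPLC with PDA detection at 254 nm.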

[21] = Cmax in Sprague-Dawley rat at 1 mg/kg, iv or 2 mg/kg, po; assay type: ADME, organism-based; details: in vivo; summary of the method: as §3
Rattus norvegicus [22] = assay: Bioavailability in Sprague-Dawley rat at 1 mg/kg, iv or 2 mg/kg, po; assay type: ADME, organism-based; details: in vivo; summary of the method: as §3
[23] = Tmax in Sprague-Dawley rat at 1 mg/kg, iv or 2 mg/kg, po; assay type: ADME, organism-based; details: in vivo; summary of the method: as §3
Plasma [24] = assay: Fraction unbound in rat plasma; assay type: ADME, cell-free
Rattus norvegicus [25] = assay: AUC ( 0 to infinity) in Sprague-Dawley rat at 2 mg/kg, po; assay type: ADME, organism-based, Plasma; set-up: dose 2 mg/kg, route oral, time infinity; details: in vivo
Summary of the method: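 Sprague-Dawley rats (n = 2), cross-over design with 24 h washout between routes; 2 mg/kg oral in 20% hydroxypropyl-β-cyclodextrin in water; plasma AUC0-inf derived from concentration–time profile.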

[26] = Plasma protein binding in human; assay type: ADME, cell-free; details: read-out: PPB (converted)
[27] = Volume of distribution at steady state in Sprague-Dawley rat at 1 mg/kg, iv or 2 mg/kg, po; assay type: ADME, organism-based; details: in vivo, read-out: Vdss; summary of the method: as §3
Rattus norvegicus [28] = assay: Plasma clearance in Sprague-Dawley rat at 1 mg/kg, iv or 2 mg/kg, po relative to hepatic blood flow; assay type: ADME, organism-based; details: in vivo; summary of the method: as §3
[29] = biological target: T1, Metabotropic glutamate receptor 5; assay: Displacement of [3H]-ABP688 from human mGluR5 expressed in HEK293 cells after 60 mins by scintillation counting; assay type: cell-based
[30] = Ratio of drug uptake in brain to plasma of Sprague-Dawley rat at 10 mg/kg, po at 1 hr; assay type: ADME, organism-based; set-up: dose 10 mg/kg, route oral; details: read-out: BPR
[31] = Drug uptake in Sprague-Dawley rat brain at 10 mg/kg, po at 1 hr; assay type: ADME, organism-based; set-up: dose 10 mg/kg, route oral; details: read-out: Drug uptake
[32] = Plasma concentration in Sprague-Dawley rat at 10 mg/kg, po at 1 hr; assay type: ADME, organism-based; set-up: dose 10 mg/kg, route oral

T1 sequence (P41594 whole entry): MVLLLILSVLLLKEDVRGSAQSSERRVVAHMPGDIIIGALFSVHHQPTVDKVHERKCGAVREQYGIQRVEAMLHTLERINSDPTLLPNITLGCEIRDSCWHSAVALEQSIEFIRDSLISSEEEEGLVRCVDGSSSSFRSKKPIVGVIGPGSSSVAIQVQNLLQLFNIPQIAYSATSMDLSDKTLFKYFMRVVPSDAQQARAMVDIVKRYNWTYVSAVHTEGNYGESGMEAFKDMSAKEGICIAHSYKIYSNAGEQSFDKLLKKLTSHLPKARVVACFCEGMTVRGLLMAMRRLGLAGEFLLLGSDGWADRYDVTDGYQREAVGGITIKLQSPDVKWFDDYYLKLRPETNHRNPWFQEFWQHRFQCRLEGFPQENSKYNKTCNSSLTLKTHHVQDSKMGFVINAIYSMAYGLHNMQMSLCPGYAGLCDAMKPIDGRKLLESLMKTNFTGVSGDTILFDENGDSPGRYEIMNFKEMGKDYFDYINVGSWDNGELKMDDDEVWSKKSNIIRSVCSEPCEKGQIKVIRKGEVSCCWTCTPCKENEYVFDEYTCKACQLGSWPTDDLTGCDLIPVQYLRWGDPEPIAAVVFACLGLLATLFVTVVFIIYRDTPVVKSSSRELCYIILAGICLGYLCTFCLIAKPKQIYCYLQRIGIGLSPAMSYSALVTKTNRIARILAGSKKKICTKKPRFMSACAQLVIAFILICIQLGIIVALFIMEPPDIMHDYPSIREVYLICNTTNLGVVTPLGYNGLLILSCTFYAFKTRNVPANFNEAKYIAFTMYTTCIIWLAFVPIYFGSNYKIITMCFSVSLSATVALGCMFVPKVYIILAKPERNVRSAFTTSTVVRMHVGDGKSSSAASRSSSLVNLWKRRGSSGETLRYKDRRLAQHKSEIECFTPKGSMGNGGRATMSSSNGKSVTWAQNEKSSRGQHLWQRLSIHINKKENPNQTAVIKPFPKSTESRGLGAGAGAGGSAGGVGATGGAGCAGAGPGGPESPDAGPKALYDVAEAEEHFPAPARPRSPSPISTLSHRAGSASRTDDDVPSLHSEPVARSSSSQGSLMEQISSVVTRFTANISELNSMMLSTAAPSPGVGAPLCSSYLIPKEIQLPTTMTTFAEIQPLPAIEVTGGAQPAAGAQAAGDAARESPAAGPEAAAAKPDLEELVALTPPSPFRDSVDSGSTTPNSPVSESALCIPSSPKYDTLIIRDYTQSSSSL
T2 sequence (P23385 whole entry): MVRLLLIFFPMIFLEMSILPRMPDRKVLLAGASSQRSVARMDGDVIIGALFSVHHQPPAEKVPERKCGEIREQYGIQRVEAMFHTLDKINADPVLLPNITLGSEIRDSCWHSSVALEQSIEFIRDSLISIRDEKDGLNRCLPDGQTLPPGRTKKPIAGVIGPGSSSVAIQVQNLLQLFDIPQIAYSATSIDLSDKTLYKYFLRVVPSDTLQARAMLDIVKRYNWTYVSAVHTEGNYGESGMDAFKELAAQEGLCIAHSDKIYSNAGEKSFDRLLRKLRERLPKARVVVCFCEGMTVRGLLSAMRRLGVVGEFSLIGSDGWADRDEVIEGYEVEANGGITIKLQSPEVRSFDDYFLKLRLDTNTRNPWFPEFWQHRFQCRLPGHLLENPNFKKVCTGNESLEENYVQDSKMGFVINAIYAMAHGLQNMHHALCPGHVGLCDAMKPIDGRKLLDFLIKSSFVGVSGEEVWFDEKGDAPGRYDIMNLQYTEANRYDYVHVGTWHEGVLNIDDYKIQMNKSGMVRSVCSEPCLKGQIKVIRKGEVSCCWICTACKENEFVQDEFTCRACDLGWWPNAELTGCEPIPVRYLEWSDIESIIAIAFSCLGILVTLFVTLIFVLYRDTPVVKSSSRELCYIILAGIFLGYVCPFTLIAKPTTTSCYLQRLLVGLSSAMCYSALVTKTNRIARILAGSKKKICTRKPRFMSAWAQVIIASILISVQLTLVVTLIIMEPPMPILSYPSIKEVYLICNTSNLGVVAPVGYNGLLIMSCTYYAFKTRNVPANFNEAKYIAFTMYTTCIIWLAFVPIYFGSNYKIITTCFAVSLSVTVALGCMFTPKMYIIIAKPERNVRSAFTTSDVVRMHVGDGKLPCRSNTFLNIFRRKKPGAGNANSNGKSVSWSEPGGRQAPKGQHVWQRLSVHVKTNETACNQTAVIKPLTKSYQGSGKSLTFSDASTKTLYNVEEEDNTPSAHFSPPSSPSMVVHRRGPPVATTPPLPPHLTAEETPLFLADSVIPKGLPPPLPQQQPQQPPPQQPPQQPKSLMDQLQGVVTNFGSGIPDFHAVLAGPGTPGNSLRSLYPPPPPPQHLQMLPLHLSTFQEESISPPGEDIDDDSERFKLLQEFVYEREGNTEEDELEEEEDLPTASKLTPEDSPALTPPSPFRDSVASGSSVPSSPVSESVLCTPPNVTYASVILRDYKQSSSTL

IC50 [1] [µM]	concentration at 1 h [3] [µM]	Kp at 1 h [4]	Cp(f) (Plasma [5]) [%]	Intrinsic clearance (Liver) [mL/min]	IC50 [6] [µM]	EC50 [7] [µM]	concentration at 1 h [9] [µM]	Ratio [10]	Intrinsic clearance (Liver microsomes [11]) [mL/min]	fraction unbound [13]	Intrinsic clearance (Liver microsomes [14])	Ki [29] [µM]	SMILES	further results
0.023	1.18	0.8	0.2	12.5	> 10	> 10	0.91	1.1	48	0.003	13		Cc1cccc(C(=O)N[C@H]2CCC[C@]3(CN=C(c4cccc(Cl)c4)O3)C2)n1	concentration at 1 h [2]: 0.009 µM; Activity (Mus musculus): Active; Kp at 1 h [8]: 0.5; concentration at 1 h [12]: 0.017 µM
0.062	0.5	0.34	11	9	> 10	> 10	0.17	0.67	41	0.22	1.1	0.205	O=C(N[C@@H]1CCC[C@@H](NC(=O)c2ccccn2)C1)c1cccc(Cl)c1	logD [15]: 3.2; clearance [16]: 4.1 L/h/kg; AUC (Rattus norvegicus [17]): 0.26 µg·h/mL; half-life [18]: 0.6 h; fraction unbound [19]: 0.13; solubility kinetic at 4 h [20]: 240 µM (≈ 85.9 µg/mL); Cmax [21]: 0.22 µg/mL; bioavailability (Rattus norvegicus [22]): 80%; Tmax [23]: 2 h; Cp(f) (Plasma [24]): 14%; AUC (Rattus norvegicus [25]): 0.53 µg·h/mL; fraction unbound [26]: 0.065; Vd [27]: 3.4 L/kg; CL (Rattus norvegicus [28]): 85%
0.115	1.17	1	0.3	8.8	> 10	> 10	1.17	1.6	160	0.005	13	0.178	O=C(N[C@H]1CCC[C@]2(CN=C(c3cccc(Cl)c3)O2)C1)c1ccccn1	Kp at 1 h [30]: 0.6; concentration at 1 h [31]: 0.005 µM; concentration at 1 h [32]: 0.008 µM
